Where “and” joins values, the source holds several entries; their conditions need not be identical. Identical values can stand only once.
System: U2OS
Experiment: Multiplex assay against U2OS
Format: toxicity, cell-based
Conditions: human
Method in brief: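 Phenotypes for tubulin, mitochondrial mass and membrane permeability are expressed as per cents of healthy-nucleus cells. Cells were stained live at seeding with Hoechst33342, BioTracker Green Microtubule Cytoskeleton Dye, MitoTracker Red and Annexin V Alexa Fluor 680, then imaged after compound addition on a CQ1 microscope at 37°C and 5% CO2. Machine-learning gating in CellPathfinder separated Hoechst high-intensity objects from normal cells, divided normal cells by nuclear state (healthy, pyknosed, fragmented) and divided pyknosed cells into mitotic or apoptotic.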

[1] = 12 h, 1 µM, compound concentration 1 uM
[2] = 12 h, 10 µM, compound concentration 10 uM
[3] = 24 h, 1 µM, compound concentration 1 uM
[4] = 24 h, 10 µM, compound concentration 10 uM
[5] = 48 h, 1 µM, compound concentration 1 uM
[6] = 48 h, 10 µM, compound concentration 10 uM

CC(C)(O)C(=O)N1CCN(c2ccc(C(F)(F)F)c(C3=C(c4c[nH]c5ccccc45)C(=O)NC3=O)c2)CC1
Population Apoptotic (%) [1]: 88% and 92%
Population Fragmented Nuclei (%) [1]: 29% and 14%
Population Healthy Nuclei (%) [1]: 63% and 75%
Population Hoechst High Intensity Objects (%) [1]: 3% and 1%
Population Membrane Permeable-Phenotype (%) [1]: 5% and 4%
Population Mitochondria Different-Phenotype (%) [1]: 2% and 4%
Population Mitotic Cells (%) [1]: 11% and 7%
Population Normal (%) [1]: 96% and 98%
Population Pyknosed Nuclei (%) [1]: 7% and 9%
Population Tubulin-Different-Phenotype (%) [1]: 3%
Total Cell Count [1]: 238 and 134
Population Apoptotic (%) [2]: 76% and 50%
Population Healthy Nuclei (%) [2]: 46% and 77%
Population Hoechst High Intensity Objects (%) [2]: 6% and 1%
Population Membrane Permeable-Phenotype (%) [2]: 39% and 14%
Population Mitochondria Different-Phenotype (%) [2]: 23% and 14%
Population Mitotic Cells (%) [2]: 24% and 50%
Population Normal (%) [2]: 93% and 98%
Population Pyknosed Nuclei (%) [2]: 16%
Population Tubulin-Different-Phenotype (%) [2]: 30% and 15%
Total Cell Count [2]: 166 and 148
Population Apoptotic (%) [3]: 89% and 82%
Population Fragmented Nuclei (%) [3]: 27% and 22%
Population Healthy Nuclei (%) [3]: 61% and 67%
Population Hoechst High Intensity Objects (%) [3]: 3% and 0%
Population Membrane Permeable-Phenotype (%) [3]: 7% and 4%
Population Mitochondria Different-Phenotype (%) [3]: 3% and 2%
Population Mitotic Cells (%) [3]: 10% and 17%
Population Normal (%) [3]: 96% and 100%
Population Pyknosed Nuclei (%) [3]: 11% and 9%
Population Tubulin-Different-Phenotype (%) [3]: 5% and 2%
Total Cell Count [3]: 263 and 172
Population Apoptotic (%) [4]: 87% and 70%
Population Fragmented Nuclei (%) [4]: 48% and 16%
Population Healthy Nuclei (%) [4]: 27% and 53%
Population Hoechst High Intensity Objects (%) [4]: 6% and 2%
Population Membrane Permeable-Phenotype (%) [4]: 11% and 15%
Population Mitochondria Different-Phenotype (%) [4]: 34% and 24%
Population Mitotic Cells (%) [4]: 12% and 29%
Population Normal (%) [4]: 93% and 97%
Population Pyknosed Nuclei (%) [4]: 24% and 29%
Population Tubulin-Different-Phenotype (%) [4]: 15% and 11%
Total Cell Count [4]: 172 and 152
Population Apoptotic (%) [5]: 95% and 85%
Population Fragmented Nuclei (%) [5]: 21% and 17%
Population Healthy Nuclei (%) [5]: 65% and 73%
Population Hoechst High Intensity Objects (%) [5]: 3% and 1%
Population Membrane Permeable-Phenotype (%) [5]: 6% and 7%
Population Mitochondria Different-Phenotype (%) [5]: 4% and 3%
Population Mitotic Cells (%) [5]: 4% and 14%
Population Normal (%) [5]: 96% and 98%
Population Pyknosed Nuclei (%) [5]: 12% and 9%
Population Tubulin-Different-Phenotype (%) [5]: 5% and 2%
Total Cell Count [5]: 377 and 233
Population Apoptotic (%) [6]: 95% and 96%
Population Fragmented Nuclei (%) [6]: 57% and 31%
Population Healthy Nuclei (%) [6]: 11% and 27%
Population Hoechst High Intensity Objects (%) [6]: 14% and 7%
Population Membrane Permeable-Phenotype (%) [6]: 27% and 17%
Population Mitochondria Different-Phenotype (%) [6]: 16% and 14%
Population Mitotic Cells (%) [6]: 4% and 3%
Population Normal (%) [6]: 85% and 92%
Population Pyknosed Nuclei (%) [6]: 30% and 41%
Population Tubulin-Different-Phenotype (%) [6]: 11% and 17%
Total Cell Count [6]: 177 and 163

O=C1[C@H](Cc2ccc(O)cc2)N2C(=O)CCN(C(=O)NCc3ccccc3)[C@H]2CN1Cc1cccc2ccccc12
Population Apoptotic (%) [1]: 91% and 84%
Population Fragmented Nuclei (%) [1]: 13% and 21%
Population Healthy Nuclei (%) [1]: 74% and 66%
Population Hoechst High Intensity Objects (%) [1]: 4% and 0%
Population Membrane Permeable-Phenotype (%) [1]: 4% and 5%
Population Mitochondria Different-Phenotype (%) [1]: 1% and 8%
Population Mitotic Cells (%) [1]: 8% and 15%
Population Normal (%) [1]: 96% and 99%
Population Pyknosed Nuclei (%) [1]: 12% and 11%
Population Tubulin-Different-Phenotype (%) [1]: 1% and 4%
Total Cell Count [1]: 200 and 113
Population Apoptotic (%) [2]: 60% and 72%
Population Fragmented Nuclei (%) [2]: 32% and 19%
Population Healthy Nuclei (%) [2]: 50% and 67%
Population Hoechst High Intensity Objects (%) [2]: 3% and 6%
Population Membrane Permeable-Phenotype (%) [2]: 55% and 38%
Population Mitochondria Different-Phenotype (%) [2]: 35% and 47%
Population Mitotic Cells (%) [2]: 40% and 27%
Population Normal (%) [2]: 96% and 93%
Population Pyknosed Nuclei (%) [2]: 17% and 13%
Population Tubulin-Different-Phenotype (%) [2]: 55% and 43%
Total Cell Count [2]: 207 and 88
Population Apoptotic (%) [3]: 80% and 88%
Population Fragmented Nuclei (%) [3]: 13% and 14%
Population Healthy Nuclei (%) [3]: 73% and 71%
Population Hoechst High Intensity Objects (%) [3]: 2% and 1%
Population Membrane Permeable-Phenotype (%) [3]: 4% and 7%
Population Mitochondria Different-Phenotype (%) [3]: 1% and 5%
Population Mitotic Cells (%) [3]: 19% and 11%
Population Normal (%) [3]: 97% and 98%
Population Pyknosed Nuclei (%) [3]: 13% and 14%
Population Tubulin-Different-Phenotype (%) [3]: 2% and 4%
Total Cell Count [3]: 242 and 127
Population Apoptotic (%) [4]: 65% and 85%
Population Fragmented Nuclei (%) [4]: 34% and 29%
Population Healthy Nuclei (%) [4]: 42% and 54%
Population Hoechst High Intensity Objects (%) [4]: 3% and 5%
Population Membrane Permeable-Phenotype (%) [4]: 25% and 36%
Population Mitochondria Different-Phenotype (%) [4]: 23% and 38%
Population Mitotic Cells (%) [4]: 34% and 14%
Population Normal (%) [4]: 96% and 94%
Population Pyknosed Nuclei (%) [4]: 22% and 16%
Population Tubulin-Different-Phenotype (%) [4]: 25% and 42%
Total Cell Count [4]: 214 and 91
Population Apoptotic (%) [5]: 81% and 95%
Population Fragmented Nuclei (%) [5]: 15% and 16%
Population Healthy Nuclei (%) [5]: 73% and 67%
Population Hoechst High Intensity Objects (%) [5]: 3% and 5%
Population Membrane Permeable-Phenotype (%) [5]: 2% and 3%
Population Mitochondria Different-Phenotype (%) [5]: 2% and 0%
Population Normal (%) [5]: 96% and 94%
Population Pyknosed Nuclei (%) [5]: 11% and 15%
Population Tubulin-Different-Phenotype (%) [5]: 3% and 5%
Total Cell Count [5]: 326 and 168
Population Apoptotic (%) [6]: 82% and 81%
Population Fragmented Nuclei (%) [6]: 37% and 33%
Population Healthy Nuclei (%) [6]: 43% and 46%
Population Hoechst High Intensity Objects (%) [6]: 5% and 4%
Population Membrane Permeable-Phenotype (%) [6]: 28% and 22%
Population Mitochondria Different-Phenotype (%) [6]: 16% and 20%
Population Mitotic Cells (%) [6]: 17% and 18%
Population Normal (%) [6]: 94% and 95%
Population Pyknosed Nuclei (%) [6]: 19% and 20%
Population Tubulin-Different-Phenotype (%) [6]: 19% and 18%
Total Cell Count [6]: 252 and 111

O=C1c2c(Br)c(Br)c(Br)c(Br)c2C(=O)N1c1ncc[nH]1
Population Apoptotic (%) [1]: 34.38% and 22.22%
Population Fragmented Nuclei (%) [1]: 2.78% and 4.62%
Population Healthy Nuclei (%) [1]: 88.33% and 79.77%
Population Hoechst High Intensity Objects (%) [1]: 0%
Population Membrane Permeable-Phenotype (%) [1]: 2.52% and 6.52%
Population Mitochondria Different-Phenotype (%) [1]: 0.94% and 6.52%
Population Mitotic Cells (%) [1]: 65.62% and 77.78%
Population Normal (%) [1]: 100%
Population Pyknosed Nuclei (%) [1]: 8.89% and 15.61%
Population Tubulin-Different-Phenotype (%) [1]: 1.26% and 0.72%
Total Cell Count [1]: 360 and 173
Population Apoptotic (%) [2]: 30.95% and 44.44%
Population Fragmented Nuclei (%) [2]: 1.83% and 1.43%
Population Healthy Nuclei (%) [2]: 88.58% and 85.71%
Population Hoechst High Intensity Objects (%) [2]: 0%
Population Membrane Permeable-Phenotype (%) [2]: 0.77% and 1.67%
Population Mitochondria Different-Phenotype (%) [2]: 0% and 5%
Population Mitotic Cells (%) [2]: 69.05% and 55.56%
Population Normal (%) [2]: 100%
Population Pyknosed Nuclei (%) [2]: 9.59% and 12.86%
Population Tubulin-Different-Phenotype (%) [2]: 0.77% and 0.83%
Population Apoptotic (%) [3]: 47.37% and 28.12%
Population Fragmented Nuclei (%) [3]: 1.69% and 4.85%
Population Healthy Nuclei (%) [3]: 90.27% and 81.06%
Population Hoechst High Intensity Objects (%) [3]: 0.21% and 0%
Population Membrane Permeable-Phenotype (%) [3]: 1.17% and 4.35%
Population Mitochondria Different-Phenotype (%) [3]: 0.47% and 3.8%
Population Mitotic Cells (%) [3]: 52.63% and 71.88%
Population Normal (%) [3]: 99.79% and 100%
Population Pyknosed Nuclei (%) [3]: 8.03% and 14.1%
Population Tubulin-Different-Phenotype (%) [3]: 1.41% and 1.63%
Total Cell Count [3]: 474 and 227
Population Apoptotic (%) [4]: 43.1% and 37.93%
Population Fragmented Nuclei (%) [4]: 1.95% and 1.6%
Population Healthy Nuclei (%) [4]: 88.62% and 82.89%
Population Hoechst High Intensity Objects (%) [4]: 0%
Population Membrane Permeable-Phenotype (%) [4]: 0.73% and 3.87%
Population Mitochondria Different-Phenotype (%) [4]: 0% and 3.87%
Population Mitotic Cells (%) [4]: 56.9% and 62.07%
Population Normal (%) [4]: 100%
Population Pyknosed Nuclei (%) [4]: 9.43% and 15.51%
Population Tubulin-Different-Phenotype (%) [4]: 0% and 0.65%
Population Apoptotic (%) [5]: 46.91% and 35.59%
Population Fragmented Nuclei (%) [5]: 2.45% and 2.79%
Population Healthy Nuclei (%) [5]: 88.91% and 82.23%
Population Hoechst High Intensity Objects (%) [5]: 0%
Population Membrane Permeable-Phenotype (%) [5]: 1.56% and 1.23%
Population Mitochondria Different-Phenotype (%) [5]: 0.24% and 3.09%
Population Mitotic Cells (%) [5]: 53.09% and 64.41%
Population Normal (%) [5]: 100%
Population Pyknosed Nuclei (%) [5]: 8.64% and 14.97%
Population Tubulin-Different-Phenotype (%) [5]: 0.84% and 0.31%
Total Cell Count [5]: 938 and 394
Population Apoptotic (%) [6]: 50.54% and 55.88%
Population Fragmented Nuclei (%) [6]: 4.81% and 1.63%
Population Healthy Nuclei (%) [6]: 86.74% and 87.25%
Population Hoechst High Intensity Objects (%) [6]: 0%
Population Membrane Permeable-Phenotype (%) [6]: 0.31% and 3.37%
Population Mitochondria Different-Phenotype (%) [6]: 0% and 1.12%
Population Mitotic Cells (%) [6]: 49.46% and 44.12%
Population Normal (%) [6]: 100%
Population Pyknosed Nuclei (%) [6]: 8.45% and 11.11%
Population Tubulin-Different-Phenotype (%) [6]: 0.31% and 1.87%

Source: ChEMBL document CHEMBL5724801, “EUbOPEN Chemogenomics Library - Multiplex” (2024)
